A word on the IC50: it is the concentration needed to halve the response being measured. Broadly, the inhibition is how much of the control response was suppressed.

The source made the active and inactive calls. No cut-off for these calls is given here.

Molecular target in one test: not listed separately
In words: (§1) Inhibition of recombinant Curvularia lunata trihydroxynaphthalene reductase.
Settings: not given
A digest of the protocol:
(§2)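 GST-fusion 3HNR from C. lunata expressed in E. coli BL21-AI, bound on glutathione-Sepharose, thrombin-cleaved, purity checked by SDS-PAGE. Initial rates of DDBO oxidation with NADP+ reduction followed at 340 nm (NADPH absorbance), 25 °C. Conditions: 0.2 µM enzyme, 100 µM DDBO, 500 µM coenzyme, 100 mM phosphate pH 7.0, 1% final DMF. Compounds screened at 100 µM; IC50 determined over 5–200 µM where screening inhibition exceeded 35%.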
As for `O=C1CC(=O)c2ccccc21`, the IC50 was 66 µM.
Same read-out and setting: then `CCOC(=O)c1cc(=O)c2cc(C)cc([N+](=O)[O-])c2o1`, with 167 µM; and `CCOC(=O)c1cc(=O)c2cc(C)ccc2o1`, with 120 µM.
Still for that read-out and setting: then `CCc1cccc2c3c([nH]c12)C(CC)(CC(=O)O)OCC3` (configuration not stated) [ETODOLAC], with 17 µM.
Same read-out and setting: then `O=C(O)Cc1ccccc1Nc1c(Cl)cccc1Cl` [DICLOFENAC SODIUM], with 108 µM.
As to `COc1ccc2cc(CCC(C)=O)ccc2c1` [NABUMETONE], the IC50 is 111 µM.

The next test relates to Curvularia lunata. The description is as §1.
Settings: not given
A digest of the protocol: as §2
As to `CC(C)Cc1ccc(C(C)C(=O)O)cc1` (configuration not stated), the result was inactive.
On the same count and under the same terms, then `CC(C(=O)O)c1cccc(C(=O)c2ccccc2)c1` (configuration not stated), with “inactive”; and `CCOc1ccc(NC(C)=O)cc1`, with “inactive”; and `CC(=O)Nc1ccc(O)cc1`, with “inactive”.

The test is the same for the next values; noted with them: concentration not given here.
Turning to `COc1ccc2cc([C@H](C)C(=O)O)ccc2c1`, the inhibition amounted to 9%.
On the same count and under the same terms, then `Cc1ccc(-c2cc(C(F)(F)F)nn2-c2ccc(S(N)(=O)=O)cc2)cc1`, with 17%.

Source of the values: ChEMBL document CHEMBL1150397, “Towards the first inhibitors of trihydroxynaphthalene reductase from Curvularia lunata: synthesis of artificial substrate, homology modelling and initial screening” (Bioorg Med Chem, 2008).
